From PubChem BioAssay
Shown are actives, neighbours in structure and some others; about 2.7% of the full set was active somewhere.
PAFAH1B2 inh: PAFAH1B2 enzyme inhibitors, primary screen, biochemical, fluorescence polarization, human; 340,000 compounds, 1.2% hits; recombinant PAFAH1B2, FP-rhodamine activity probe; inhibition, % at 3.39 µM; Platelet-activating factor acetylhydrolase IB subunit alpha2 (Homo sapiens), P68402;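 active means inhibition above the mean of all tested compounds plus 3 SD, cut at about 24% in these data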
ASAP1 GAP inh: inhibitors of human ASAP1 ArfGAP activity, primary screen, biochemical, fluorescence polarization; 360,000 compounds, 0.19% hits; AID 624377, 2012; inhibition, % at 16.5 µM; ASAP1-stimulated ARF1 GTP hydrolysis, GDP FP detection; in the data active means inhibition above about 25%
Target sequence (Q9ULH1 325-724 limits assumed): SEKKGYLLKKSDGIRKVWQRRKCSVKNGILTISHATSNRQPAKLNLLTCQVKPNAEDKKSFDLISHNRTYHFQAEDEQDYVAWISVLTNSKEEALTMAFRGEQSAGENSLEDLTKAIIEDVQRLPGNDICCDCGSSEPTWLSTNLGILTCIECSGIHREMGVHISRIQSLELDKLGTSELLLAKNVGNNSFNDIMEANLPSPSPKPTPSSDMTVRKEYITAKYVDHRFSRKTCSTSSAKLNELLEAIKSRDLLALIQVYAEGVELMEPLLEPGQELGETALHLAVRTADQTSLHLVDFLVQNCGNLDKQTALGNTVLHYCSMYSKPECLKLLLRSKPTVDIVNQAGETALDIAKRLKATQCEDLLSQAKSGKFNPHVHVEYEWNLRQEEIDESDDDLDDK
ARFGAP1 inh: inhibitors of rat ARFGAP1 GAP activity, primary screen, biochemical, fluorescence polarization, GDP tracer | inhibition, % at 16.5 µM | ADP-ribosylation factor GTPase-activating protein 1 (Rattus norvegicus), Q62848 | AID 651572, 2012 | Arfgap1-stimulated ARF1 GTP hydrolysis, GDP FP detection | 360,000 compounds, 0.26% hits;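 active means inhibition above a per-plate limit, mean inhibition of low control wells plus 3 SD, cut at about 25% in these data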
Target sequence (Q62848 1-136 limits assumed): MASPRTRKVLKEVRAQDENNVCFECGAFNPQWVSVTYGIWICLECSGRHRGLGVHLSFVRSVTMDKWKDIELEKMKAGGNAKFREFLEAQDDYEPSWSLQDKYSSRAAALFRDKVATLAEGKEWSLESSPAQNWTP
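material = rat Arfgap1 catalytic domain, aa 1-136 | also added = human ARF1(Δ1-17)-GTP substrate | compound dosing = one concentration, 16.5 µM, DMSO 1.26% | times = GTP hydrolysis reaction 2 h at 25 °C | measured by = FP, GDP Alexa 633 tracer displaced from anti-GDP antibody, 620/688 nm | evaluation = percent inhibition of Arfgap1-stimulated GTP hydrolysis | replication = single well per compound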
pPAFAH FP inh: pPAFAH enzyme inhibitors, primary screen, biochemical, fluorescence polarization, human | recombinant pPAFAH, FP-rhodamine probe fluorescence polarization | inhibition, % at 3.39 µM | 330,000 compounds, 1.5% hits | AID 463082, 2010;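 active means inhibition above the mean inhibition across the screen plus 3 SD, cut at about 25% in these data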;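 further: inhibitors block binding of the rhodamine activity-based probe so polarization drops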
PAFAH2 inh: PAFAH2 enzyme inhibitors, primary screen, biochemical, fluorescence polarization, human | Platelet-activating factor acetylhydrolase 2, cytoplasmic (Homo sapiens), Q99487 | 340,000 compounds, 0.99% hits | inhibition, % at 3.39 µM | recombinant PAFAH2, FP-rhodamine activity probe;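 active means inhibition above the mean over all tested compounds plus 3 SD, cut at about 30% in these data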;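 further: inhibitors block probe labeling of enzyme so polarization drops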
PAFAH1B3 inh: PAFAH1B3 enzyme inhibitors, primary screen, biochemical, fluorescence polarization, human; recombinant PAFAH1B3, FP-rhodamine probe; inhibition, % at 3.39 µM; 340,000 compounds, 0.28% hits;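 active means inhibition above the screen-wide average of all tested compounds plus 3 SD, cut at about 25% in these data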
Numbers stand for hits; - = inactive; . = not tested or not shown.

SMILES	PAFAH1B2 inh	ASAP1 GAP inh	ARFGAP1 inh	pPAFAH FP inh	PAFAH2 inh	PAFAH1B3 inh
Oc1c(Cl)cc(Cl)c2cccnc12	-	-	-	.	-	-
CC12CCC(C1)C(C)(C)C2NS(=O)(=O)c1ccc(F)cc1 (stereo not given)	26	-	-	-	-	-
Cc1nc2oc3c(NCc4ccccc4)ncnc3c2c2c1COC(C)(C)C2	-	-	-	26.9	-	-
Cc1ccc(NS(=O)(=O)c2cccs2)c(C)c1	-	-	-	27.6	-	-
CCOC(=O)c1sc(N(Cc2ccccc2)C(=O)COC(=O)c2ccccc2O)nc1C	42	-	-	-	-	-
COc1ccc2c(c1)[C@@]1(OCCC=C[C@H]1C)C(=O)N2Cc1ccccc1C(F)(F)F	.	-	-	.	.	.
CN(C(=O)COC(=O)c1cc(-c2ccccc2Cl)nc2ccccc12)C1CCS(=O)(=O)C1 (stereo not given)	-	-	-	27	-	-
Cc1ccc(-c2nc(Nc3ccc(O)cc3)c3ccccc3n2)cc1	-	-	-	26	-	-
C/C(CC(=O)Nc1ccc2c(c1)OCO2)=N\NC(=O)OC(C)(C)C	-	-	-	-	-	-
Cc1cc(Nc2ccc(Cl)c(C(F)(F)F)c2)cc(=O)n1-c1ccc(Cl)c(C(F)(F)F)c1	.	-	-	.	.	.
COc1cc(C[C@@H](C)[C@@H](C)Cc2ccc(O)c(OC)c2)ccc1O	27	-	-	-	-	-
O=C(O)Cc1sc(N/N=C\c2ccncc2)nc1-c1ccccc1	-	-	-	25	-	-
COC(=O)c1ccc2nc(C3CCCCC3)c(Cc3ccccc3OC)n2c1	.	-	-	.	.	.
O=C(Nc1ccc(S(=O)(=O)Nc2nccs2)cc1)c1nn(-c2ccccc2)ccc1=O	-	-	-	25	-	-
CCCCC(=O)NC(c1ccc(N(CC)CC)cc1)c1ccc2cccnc2c1O (stereo not given)	-	-	-	26	-	-
COc1ccc(/C=C/C(=O)OCC(=O)Nc2cc(C(N)=O)cc(C(N)=O)c2)cc1	-	-	-	-	-	-
O=C(N/N=C/c1ccoc1)c1ccccc1Br	-	-	-	.	-	-
Cc1cc(C)c2oc(C(=O)N(Cc3ccccc3)C3CCS(=O)(=O)C3)cc(=O)c2c1 (stereo not given)	-	-	-	-	-	-
COc1ccccc1Cc1noc(-c2cc(Cl)ccc2OC)n1	-	-	-	29	-	-
O=[N+]([O-])c1ccccc1S(=O)(=O)N1CCN(Cc2ccc3c(c2)OCO3)CC1	-	-	-	-	-	-
O=[N+]([O-])c1cc(CN2CCCC2)c2cccnc2c1O	-	.	.	66	36	-
O=C(CN1C(=O)NC2(CCCCCC2)C1=O)c1cccs1	-	-	-	-	-	-
Oc1[nH]c2ccccc2c1N=Nc1ccccc1	-	-	-	-	-	-
COC(=O)CNC(c1ccccc1)c1cc(C)ccc1NC(=O)CNC(=O)OCc1ccccc1 (stereo not given)	-	-	-	30	-	-
CC(C)(C)c1ccc(OCC(=O)N(Cc2cccs2)C2CCS(=O)(=O)C2)cc1 (stereo not given)	29	-	-	-	-	-
SMILES	PAFAH1B2 inh	ASAP1 GAP inh	ARFGAP1 inh	pPAFAH FP inh	PAFAH2 inh	PAFAH1B3 inh
O=C(NCCC1=CCCCC1)C1CCCN(S(=O)(=O)c2ccccc2)C1 (stereo not given)	27	-	-	-	-	-
CCc1ccccc1NC(=O)c1ccc(NS(C)(=O)=O)cc1	.	-	-	-	.	.
CCOc1cccc(C=NNC(=O)C(=O)Nc2cccc(C(F)(F)F)c2)c1O	.	-	-	.	.	.
CS(=O)(=O)c1cnc(-c2ccccc2)nc1-c1ccccc1Cl	-	-	-	-	-	-
Cc1cc(S(=O)(=O)NC(C)c2nnc3ccccn23)ccc1Br (stereo not given)	-	-	-	-	-	-
Cc1ccc(S(=O)(=O)Nc2cccc(Cl)c2)cc1NC(=O)C1CC1	-	-	-	34	-	-
Cc1nc(CN2CCCCC2)cc(=O)[nH]1	-	-	-	-	-	-
C[C@@H]1CCCCO[C@H](CN(C)Cc2ccncc2)[C@@H](C)CN([C@H](C)CO)C(=O)c2cc(N(C)C)ccc2O1	.	-	-	.	.	.
COc1ccc(N2CCN(C(=O)CSc3ccccc3)CC2)cc1	-	-	-	-	-	-
O=C(NCCc1cccs1)Nc1nnc([C@H]2C[C@H](O)[C@@H](CO)O2)s1	.	-	-	.	.	.
O=S(=O)(NCCc1ccccc1)c1cccc(S(=O)(=O)N2CCOCC2)c1	-	-	-	-	-	-
O=C(CCCOc1ccccc1)N1CCN(c2ccccc2)CC1	-	-	-	-	-	-
CC(NCCS(=O)(=O)c1ccc(Cl)cc1)c1cccc(Cl)c1 (stereo not given)	24	-	-	-	-	-
CC(=O)N1CCN(c2ccc(NCc3ccccc3)cc2)CC1	-	-	-	32.2	-	-
Cc1ccc(C(=O)OCC(=O)NC(C)C2CC3CCC2C3)cc1N (stereo not given)	-	-	-	30.4	83.8	-
O=C(Nc1ccnn1C1CCNCC1)c1ccc2c(c1)OCO2	-	-	-	.	-	-
CC1c2c([nH]c3ccccc23)CCC1C(=O)O (stereo not given)	-	-	-	-	-	-
COc1ccc(OC)c(C2Nc3c(Cl)ccc(C(=O)O)c3C3C=CCC32)c1 (stereo not given)	-	-	-	25	-	-
CC(=O)c1ccc(S(=O)(=O)N2CCC(c3nc4ccccc4[nH]3)CC2)cc1	-	-	-	-	-	-
Cc1cccc2cc(/C=N/Nc3ccc(C(=O)O)cc3)c(Cl)nc12	-	-	-	28	-	-
CC1=C(C#N)C(=O)NC(=O)/C1=C/c1ccc(-c2ccc(S(N)(=O)=O)cc2)o1	-	-	-	-	-	-
O=c1c2ccccc2nc(COc2ccccc2)n1/N=C/c1cc([N+](=O)[O-])ccc1O	-	-	-	25.7	-	-
CC(Nc1ccc(Cl)cc1)c1cc(Cl)ccc1O (stereo not given)	43	-	-	-	-	-
O=C(O)c1cc(O)c2c(c1)[C@@H]([C@H]1c3cc(C(=O)O)cc(O)c3C(=O)c3c(O[C@@H]4O[C@H](CO)[C@@H](O)[C@H](O)[C@H]4O)cccc31)c1cccc(O[C@@H]3O[C@H](CO)[C@@H](O)[C@H](O)[C@H]3O)c1C2=O	.	.	.	95	.	.
COc1cc(OC)cc(-c2sc3ccc(OC)cc3c2C#CCO)c1	-	-	-	-	-	-
O=S(=O)(NCCSc1ccccn1)c1ccc(Br)cc1	24.8	-	-	-	-	-
